The values below come from ChEMBL document CHEMBL4433205, “Dual Pharmacophores Explored via Structure-Activity Relationship (SAR) Matrix: Insights into Potent, Bifunctional Opioid Ligand Design” (J Med Chem, 2019).

Series [1] deals with Delta-type opioid receptor (Rattus norvegicus) (UniProt P33533). Put plainly: Agonist activity at rat delta opioid receptor expressed in rat C6 cell membranes assessed as stimulation of [35S]GTPgammaS binding incubated for 1 hr relative to DPDPE. The format is functional. Background: GTPγS is a poorly hydrolysed GTP analogue; its binding reports G protein activation.
Sequence of Delta-type opioid receptor (Rattus norvegicus) (P33533 whole entry): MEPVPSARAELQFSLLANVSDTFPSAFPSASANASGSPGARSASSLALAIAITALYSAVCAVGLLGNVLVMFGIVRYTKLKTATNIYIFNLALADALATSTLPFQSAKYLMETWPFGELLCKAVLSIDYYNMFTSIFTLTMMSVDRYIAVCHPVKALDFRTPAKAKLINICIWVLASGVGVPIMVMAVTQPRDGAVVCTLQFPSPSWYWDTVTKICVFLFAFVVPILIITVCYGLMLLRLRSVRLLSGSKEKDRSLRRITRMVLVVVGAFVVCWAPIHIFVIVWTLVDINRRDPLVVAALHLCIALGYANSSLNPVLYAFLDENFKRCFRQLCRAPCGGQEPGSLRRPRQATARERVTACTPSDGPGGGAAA
Series [2] addresses Mu-type opioid receptor (Rattus norvegicus) (UniProt P33535). As to the kind of experiment: Agonist activity at rat mu opioid receptor expressed in rat C6 glioma cell membranes assessed as stimulation of [35S]GTPgammaS binding measured after 1 hr relative to DAMGO. The format is functional.
Series [3] concerns the target T1, Kappa-type opioid receptor (Homo sapiens, UniProt P41145). Put plainly: Agonist activity at human kappa opioid receptor expressed in CHO cell membranes assessed as stimulation of [35S]GTPgammaS binding measured after 1 hr. The format is functional.
Series [4] has as its target T1, Kappa-type opioid receptor. As to the kind of experiment: Agonist activity at human kappa opioid receptor expressed in CHO cell membranes assessed as stimulation of [35S]GTPgammaS binding to G protein incubated for 1 hr relative to U69,593. Type of series: functional.
Series [5] concerns the target T2, Delta-type opioid receptor (Rattus norvegicus, UniProt P33533). Put plainly: Agonist activity at rat delta opioid receptor expressed in rat C6 cell membranes assessed as stimulation of [35S]GTPgammaS binding measured after 1 hr. The format is functional.
The test system of series [6] is Mus musculus. As to the kind of experiment: Antinociceptive activity in C57BL/6 mouse assessed as increase in latency to tail withdrawal up to 10 mg/kg, ip administered at 30 mins interval measured during compound dosing by warm water tail withdrawal assay relative to control. Type of series: functional. In a few lines:
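Male C57BL/6 mice, 20–30 g, 8–16 weeks. Saline ip, baseline latency 30 min later; then cumulative ip doses 1, 3.2, 10 mg/kg in 5% DMSO/saline at 30 min intervals, latency read 30 min after each. Tail tip (2–3 cm) in 50°C water, 20 s cutoff; expressed as % MPE (MPE = 20 s).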

The target in series [7] is T3, Mu-type opioid receptor (Rattus norvegicus, UniProt P33535). Put plainly: Agonist activity at rat mu opioid receptor expressed in rat C6 cell membranes assessed as stimulation of [35S]GTPgammaS binding measured after 1 hr. Type of series: functional. In a few lines:
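Membranes (10–20 μg protein/tube) from stably transfected cells incubated 1 h at 25°C in 50 mM Tris-HCl, 100 mM NaCl, 5 mM MgCl2, pH 7.4, with 0.1 nM [35S]-GTPγS, 30 μM GDP and varying test concentrations; filtration, scintillation counting.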

The species entered for series [8] is Rattus norvegicus. Put plainly: Selectivity ratio of Ki for rat delta opioid receptor expressed in rat C6 cell membranes to Ki for rat mu opioid receptor expressed in rat C6 cell membranes. The format is cell-based. In a few lines: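 Competition binding against 0.2 nM [3H]-diprenorphine, using C6 membranes expressing rat MOR or rat DOR (20 μg protein/tube). Run in 50 mM Tris-HCl pH 7.4, 1 h at room temperature with shaking, then filtration and scintillation counting. Nonspecific binding with 10 μM naloxone.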

In series [9] the target is T1, Kappa-type opioid receptor. Put plainly: Displacement of [3H]diprenorphine from human kappa opioid receptor expressed in CHO cell membranes measured after 1 hr by liquid scintillation counting method. In a few lines:
(§1)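 Competition with 0.2 nM [3H]-diprenorphine on membranes (20 μg protein/tube) from stably transfected cells in 50 mM Tris-HCl pH 7.4, 1 h at room temperature with shaking; GF/C filtration, three washes, scintillation counting. Nonspecific binding defined with 10 μM naloxone.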
(In general: Displacement assays read how much labelled ligand stays bound in the presence of the test substance.)

In series [10] the target is T2, Delta-type opioid receptor. Put plainly: Displacement of [3H]diprenorphine from rat delta opioid receptor expressed in rat C6 cell membranes measured after 1 hr by liquid scintillation counting method.
The target of series [11] is T3, Mu-type opioid receptor. Put plainly: Displacement of [3H]diprenorphine from rat mu opioid receptor expressed in rat C6 cell membranes measured after 1 hr by liquid scintillation counting method. In a few lines:
as §1

In series [12] the test system is Mus musculus. Put plainly: Antinociceptive activity in C57BL/6 mouse assessed as increase in latency to tail withdrawal by measuring time of action at 10 mg/kg, ip administered as bolus dose by warm water tail withdrawal assay. Type of series: functional. In a few lines:
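Male C57BL/6 mice; saline ip, baseline 30 min later, then single 10 mg/kg ip bolus in 5% DMSO/saline. Tail withdrawal in 50°C water (20 s cutoff) at 5, 15, 30 min and every 30 min until return to baseline; duration = time from dosing to baseline return, done only for fully active compounds.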

The nature of series [13]: Lipophilicity, log P of the compound. The format is physicochemical. Conditions: octanol/water.

Activity calls are given as the source filed them. Where only a bound is given, the exact number is not on record here.

T2 sequence (P33533 whole entry): as above
T1 sequence (P41145 whole entry): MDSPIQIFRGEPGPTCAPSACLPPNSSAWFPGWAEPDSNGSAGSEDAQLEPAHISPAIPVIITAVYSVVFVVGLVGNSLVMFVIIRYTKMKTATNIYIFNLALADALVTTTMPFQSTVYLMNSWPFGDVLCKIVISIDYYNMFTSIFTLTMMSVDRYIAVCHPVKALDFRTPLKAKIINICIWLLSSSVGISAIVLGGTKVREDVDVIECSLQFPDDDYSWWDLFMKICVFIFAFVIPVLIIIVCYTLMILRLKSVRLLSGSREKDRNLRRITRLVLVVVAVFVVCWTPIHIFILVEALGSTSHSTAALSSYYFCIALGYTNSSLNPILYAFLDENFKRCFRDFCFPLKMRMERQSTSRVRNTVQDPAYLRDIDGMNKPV
Sequence of Mu-type opioid receptor (Rattus norvegicus) (P33535 whole entry): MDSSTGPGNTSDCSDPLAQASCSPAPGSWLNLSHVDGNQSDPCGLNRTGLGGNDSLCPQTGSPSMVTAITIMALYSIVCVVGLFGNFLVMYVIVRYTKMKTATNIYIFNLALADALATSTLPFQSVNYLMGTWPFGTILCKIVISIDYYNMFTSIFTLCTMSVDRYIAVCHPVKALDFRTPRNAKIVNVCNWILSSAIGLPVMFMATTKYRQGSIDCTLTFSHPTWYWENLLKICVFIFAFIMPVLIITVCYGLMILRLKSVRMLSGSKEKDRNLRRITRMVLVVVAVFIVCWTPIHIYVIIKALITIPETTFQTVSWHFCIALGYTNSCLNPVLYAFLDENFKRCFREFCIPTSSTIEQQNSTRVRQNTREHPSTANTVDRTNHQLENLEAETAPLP
T3 sequence (P33535 whole entry): as above

Consider `CC(=O)N1CC[C@@H](NC(=O)[C@@H](N)Cc2c(C)cc(O)cc2C)c2cc(CN3CCc4ccccc4C3)ccc21.O=C(O)C(F)(F)F`, for which the Efficacy result in [1] is “inactive”. Further, the Efficacy amounted to 96% in series [2] and 41% in series [4]. Further, the EC50 was 190 nM in [3] (read-out: EC50), “Not Active” in [5] (c6) and 6 nM in series [7]. The MPE in series [6] is on record as 100%. Also, in series [8], the Ratio Ki worked out at 5. Besides, the Ki in series [9] came to 0.78 nM; in [10], 0.89 nM; in series [11] it was 0.19 nM. For the same compound, the Time in series [12] is given as 240 min. This compound also gave a logP in series [13] of 3.2.
For `Cc1cc(O)cc(C)c1C[C@H](N)C(=O)N[C@@H]1CCN(S(C)(=O)=O)c2ccc(Cc3ccccc3)cc21.O=C(O)C(F)(F)F`, the Efficacy in series [1] was determined as 22%; in series [2], 98%; in series [4], 60%. Besides, the concentration giving a half-maximal response (EC50) is 121 nM in series [3] (read-out: EC50), 12 nM in [5] (read-out: EC50) and 0.23 nM in series [7]. Moreover, the MPE in series [6] is 100%. Also, the Ratio Ki in series [8] amounted to 7. The Ki in [9] is 8 nM; in series [10], 0.41 nM; in series [11] it was 0.06 nM. Also, the Time in [12] was 60 min. Further, the logP in series [13] amounted to 3.3.
As to `Cc1cc(O)cc(C)c1C[C@H](N)C(=O)N[C@@H]1CCNc2ccc(Cc3ccccc3)cc21.O=C(O)C(F)(F)F`, the MPE in series [6] is given as 100%. Further, the Time in series [12] came out at 120 min. This compound came in with a lipophilicity (logP) in [13] of 3.8.
For the compound `CC(=O)N1CC[C@@H](NC(=O)[C@@H](N)Cc2c(C)cc(O)cc2C)c2cc(Cc3cnc4ccccc4c3)ccc21.O=C(O)C(F)(F)F`, the Efficacy in series [1] came out at 35%; in series [2] it was 76%. Besides, the EC50 result in [3] (cho) is “Not Active”; in series [5] (read-out: EC50), 5.8 nM; in series [7], 1.1 nM. For the same compound, in series [4], the Efficacy result was “inactive”. Moreover, in [6], the MPE stood at 60%. Also, the Ratio Ki in series [8] stood at 1. Further, the Ki turned out to be 53 nM in [9], 0.2 nM in [10] and 0.15 nM in series [11]. This compound had a logP in [13] of 3.2.
For the compound `CC(=O)N1CC[C@@H](NC(=O)[C@@H](N)Cc2c(C)cc(O)cc2C)c2cc(Cc3cc4ccccc4o3)ccc21`, the Efficacy in series [1] came out at 30%; in series [2] it was 86%; in series [4], 33%. The concentration giving a half-maximal response (EC50) in series [3] (read-out: EC50) was above 500 nM; in [5] (read-out: EC50), 1.6 nM; in series [7], 1.9 nM. Also, in [6], the MPE entry is “inactive”. The Ratio Ki in [8] worked out at 6. In addition, the figures for the Ki in [9], in series [10] and in series [11] were 58 nM, 0.73 nM and 0.12 nM, respectively. The logP in series [13] was 3.9.
As to `Cc1cc(O)cc(C)c1C[C@H](N)C(=O)N[C@@H]1CCN(C(=O)C2CC2)c2ccc(Cc3ccc4ccccc4c3)cc21`, the Efficacy is 32% in series [1], 85% in series [2] and 38% in series [4]. Also, the EC50 was above 500 nM in [3] (read-out: EC50), 1.9 nM in series [5] (read-out: EC50) and 0.42 nM in series [7]. For the same compound, the MPE entry in series [6] is “inactive”. The Ratio Ki in series [8] amounted to 7. Besides, the Ki in series [9] stood at 117 nM; in [10] it was 0.37 nM; in [11], 0.05 nM. Besides, the logP in [13] came out at 5.1.
With `Cc1cc(O)cc(C)c1C[C@H](N)C(=O)N[C@@H]1CCN(C(=O)C2CC2)c2ccc(CN3CCc4ccccc4C3)cc21.O=C(O)C(F)(F)F`, the Efficacy result in [1] and in [4] was “inactive” each time. For the same compound, the Efficacy in series [2] came out at 95%. The figures for the EC50 entry in [3] (cho), in series [5] (c6) and in series [7] were “Not Active”, “Not Active” and 0.52 nM, respectively. Also, the MPE in [6] amounted to 60%. Moreover, the Ratio Ki in [8] was determined as 7. Moreover, the Ki in [9] amounted to 40 nM; in series [10], 0.88 nM; in series [11], 0.12 nM. In addition, in series [13], the lipophilicity (logP) is 3.8.
Consider `Cc1cc(O)cc(C)c1C[C@H](N)C(=O)N[C@@H]1CCN(C(=O)c2ccccc2)c2ccc(Cc3ccc4ccccc4c3)cc21.O=C(O)C(F)(F)F`, for which the Efficacy in series [2] worked out at 57%. Moreover, the figures for the EC50 entry in [3] (cho), in [5] (c6) and in [7] were “Not Active”, “Not Active” and 7.9 nM, respectively. The Efficacy result in series [4] was “inactive”. For the same compound, the MPE in series [6] is reported as 100%. The figures for the Ki in series [9], in series [10] and in series [11] were 160 nM, 0.46 nM and 0.26 nM, respectively. In addition, the Time in series [12] was 150 min.
For the compound `Cc1cc(O)cc(C)c1C[C@H](N)C(=O)N[C@@H]1CCN(S(C)(=O)=O)c2ccc(Cc3ccc4ccccc4c3)cc21.O=C(O)C(F)(F)F`, the Efficacy entry in series [1] and in series [4] was “inactive” in each case. The Efficacy in series [2] was 102%. In addition, the EC50 result in series [3] (cho) was “Not Active”; in series [5] (c6), “Not Active”; in [7], 0.23 nM. Besides, the MPE result in [6] is “inactive”. Further, the Ratio Ki in [8] was 24. In addition, the Ki came to 27 nM in [9], 0.95 nM in [10] and 0.04 nM in series [11]. This compound also registered a logP in series [13] of 4.4.
On to `Cc1cc(O)cc(C)c1C[C@H](N)C(=O)N[C@@H]1CCN(C(=O)C2CC2)c2ccc(Cc3cnc4ccccc4c3)cc21.O=C(O)C(F)(F)F`, for which the figures for the Efficacy in [1] and in series [2] were 84% and 47%, respectively. Moreover, the EC50 entry in [3] (cho) is “Not Active”; in series [5] (read-out: EC50), 0.71 nM; in series [7] it was 0.34 nM. The Efficacy result in series [4] was “inactive”. Also, the MPE entry in series [6] was “inactive”. Besides, in [8], the Ratio Ki was 2. In addition, the Ki was found to be 84 nM in [9], 0.08 nM in [10] and 0.05 nM in series [11]. In series [13], the logP was determined as 3.8.
Regarding `Cc1cc(O)cc(C)c1C[C@H](N)C(=O)N[C@@H]1CCN(C(=O)C2CC2)c2ccc(Cc3ccc4c(c3)OCCO4)cc21.O=C(O)C(F)(F)F`, the Efficacy entry in series [1] and in series [4] was “inactive” each time. Also, the Efficacy in [2] came out at 36%. For the same compound, the 50% effective concentration (EC50) entry in series [3] (cho) was “Not Active”; in [5] (c6) it was “Not Active”; in series [7], 6 nM. Besides, the MPE result in series [6] was “inactive”. In series [8], the Ratio Ki came out at 0.7. In addition, the Ki in series [9] amounted to 412 nM; in series [10], 0.19 nM; in series [11], 0.28 nM. Moreover, the logP in series [13] was 3.7.
Turning to `Cc1cc(O)cc(C)c1C[C@H](N)C(=O)N[C@@H]1CCN(C(=O)c2ccccc2)c2ccc(CN3CCc4ccccc4C3)cc21.O=C(O)C(F)(F)F`, the Efficacy result in series [1] and in [4] was “inactive” each time. Moreover, the Efficacy in series [2] stood at 93%. Also, the figures for the concentration giving a half-maximal response (EC50) result in [3] (cho), in series [5] (c6) and in series [7] were “Not Active”, “Not Active” and 4.2 nM, respectively. Besides, in series [6], the MPE result was “inactive”. For the same compound, in series [8], the Ratio Ki was 11. Moreover, the Ki in [9] came out at 160 nM; in series [10], 4 nM; in [11] it was 0.37 nM. This compound also registered a lipophilicity (logP) in [13] of 4.5.

What is called EC50 is the concentration giving half of the maximal effect. As a reminder, the Ki is a measure of affinity in units of concentration, obtained from inhibition or displacement. A lower Ki goes with a stronger hold on the target. One may read the logP as the decadic logarithm of the partition coefficient of the neutral form, usually between octanol and water. Low readings indicate a more hydrophilic compound, high ones a more lipophilic compound.
